According to ChEMBL document CHEMBL1145729, “MMPs inhibitors: new succinylhydroxamates with selective inhibition of MMP-2 over MMP-3” (Bioorg Med Chem Lett, 2003):
Several values for one entry are separate records, joined by “and”; a condition that tells them apart may be missing. Equal values may be shown once.

What was measured:
[1] = target: T1, 72 kDa type IV collagenase (Homo sapiens, UniProt P08253); assay: Inhibition of human matrix metalloprotease-2
Stromelysin-1 [2] = target: T2, Stromelysin-1 (Homo sapiens, UniProt P08254); assay: Inhibition of human matrix metalloprotease-3
In short: (§1)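 Fluorogenic peptide cleavage assay with substrate Mca-Pro-Leu-Gly-Leu-Dpa-Ala-Arg-NH2. The enzyme was truncated recombinant MMP-3 lacking the PEX and pro domains, used instead of activated pro-MMP-3 because activation of the proenzyme was not reproducible.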

[3] = target: Matrix metalloproteinase (2 and 3) (Homo sapiens) (UniProt P08254+P08253); assay: Selectivity ratio for Matrix metalloprotease-2 over Matrix metalloprotease-3 (IC50); format: protein assay
[4] = target: T1, 72 kDa type IV collagenase; assay: Inhibition of human matrix metalloprotease-2 (inactive)
In short: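 Fluorogenic peptide cleavage assay with substrate Mca-Pro-Leu-Gly-Leu-Dpa-Ala-Arg-NH2. The enzyme was recombinant pro-MMP-2 activated with APMA.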

Stromelysin-1 [5] = target: T2, Stromelysin-1; assay: Inhibition of human matrix metalloprotease-3 (inactive); in short: as §1

T1 sequence (P08253 whole entry): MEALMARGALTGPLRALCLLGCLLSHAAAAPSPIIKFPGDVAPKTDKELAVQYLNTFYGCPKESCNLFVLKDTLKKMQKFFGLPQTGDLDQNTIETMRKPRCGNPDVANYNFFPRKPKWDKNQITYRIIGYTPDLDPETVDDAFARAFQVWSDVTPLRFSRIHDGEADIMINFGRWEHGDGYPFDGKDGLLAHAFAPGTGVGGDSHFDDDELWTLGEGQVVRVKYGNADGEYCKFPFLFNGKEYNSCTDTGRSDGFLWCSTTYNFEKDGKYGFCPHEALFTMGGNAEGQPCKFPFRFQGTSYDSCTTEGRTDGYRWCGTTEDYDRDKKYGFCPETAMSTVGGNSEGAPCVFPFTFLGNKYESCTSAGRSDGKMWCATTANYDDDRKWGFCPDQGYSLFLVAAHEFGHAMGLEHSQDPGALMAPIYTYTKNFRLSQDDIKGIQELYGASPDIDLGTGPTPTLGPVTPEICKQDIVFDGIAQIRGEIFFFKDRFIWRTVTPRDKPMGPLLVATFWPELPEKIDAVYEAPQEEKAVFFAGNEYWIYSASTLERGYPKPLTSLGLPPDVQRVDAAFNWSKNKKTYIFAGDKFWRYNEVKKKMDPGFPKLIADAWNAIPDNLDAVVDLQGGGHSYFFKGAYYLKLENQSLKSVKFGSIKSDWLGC
Sequence of Matrix metalloproteinase (2 and 3) (Homo sapiens) (P08253 whole entry, looked up): as the sequence (P08253 whole entry) above
Sequence of Matrix metalloproteinase (2 and 3) (Homo sapiens) (P08254 whole entry, looked up): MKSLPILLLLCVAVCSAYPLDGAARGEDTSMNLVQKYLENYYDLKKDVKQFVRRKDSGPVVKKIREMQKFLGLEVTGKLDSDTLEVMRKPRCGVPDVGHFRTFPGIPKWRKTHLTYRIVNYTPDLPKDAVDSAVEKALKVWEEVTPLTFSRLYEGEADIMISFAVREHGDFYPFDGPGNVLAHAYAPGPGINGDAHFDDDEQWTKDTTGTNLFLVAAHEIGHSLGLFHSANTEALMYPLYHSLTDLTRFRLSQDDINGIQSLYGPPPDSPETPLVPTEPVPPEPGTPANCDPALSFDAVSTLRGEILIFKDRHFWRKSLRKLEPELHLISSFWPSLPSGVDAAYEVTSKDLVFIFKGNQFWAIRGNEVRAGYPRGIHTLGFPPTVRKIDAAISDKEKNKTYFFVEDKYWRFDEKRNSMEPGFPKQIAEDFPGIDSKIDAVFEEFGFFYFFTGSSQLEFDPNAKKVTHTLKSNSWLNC
T2 sequence (P08254 whole entry, the tested form may be a part): as the sequence (P08254 whole entry, looked up) above

Structure (SMILES)	IC50 [1]	IC50 (Stromelysin-1 [2])	Selectivity [3]	IC50 [4]	IC50 (Stromelysin-1 [5])
CNC(=O)[C@H](Cc1c[nH]c2ccccc12)NC(=O)/C(=C/C(C)C)CC(=O)NO [listing 1 of 3 here]	1.3 nM	179 nM			
CNC(=O)[C@H](Cc1c[nH]c2ccccc12)NC(=O)/C(=C/C(C)C)CC(=O)NO [listing 2 of 3 here]			138 and 46		
CNC(=O)[C@H](Cc1c[nH]c2ccccc12)NC(=O)/C(=C/C(C)C)CC(=O)NO [listing 3 of 3 here]	19.6 nM	910 nM			
CNC(=O)[C@H](Cc1c[nH]c2ccccc12)NC(=O)[C@@H](CC(=O)NO)CC(C)C [ILOMASTAT]		0.191 nM			
CCOC(=O)[C@H](Cc1c[nH]c2ccccc12)NC(=O)/C(=C/C(C)C)CC(=O)NO	5.97 nM	2340 nM	392		
CNC(=O)C(Cc1c(CCN(C)C)[nH]c2ccccc12)NC(=O)/C(=C/C(C)C)CC(=O)NO (centres undefined)	5.73 nM	665 nM	116		
CNC(=O)[C@H](Cc1c[nH]c2ccccc12)NC(=O)/C(=C/C(C)C)CC(=O)OC				Not Active	Not Active
